In brackets after ≈: the same amount, converted by molar mass. Activity calls are given as the source filed them. The calls are words filed in the database; no cut-off is given here.
What was measured:
[1] = tested on: Ralstonia solanacearum; test: Antibacterial activity against Ralstonia solanacearum CGMCC 1.12711 measured after 12 to 14 hrs by double dilution method; format: functional
In short: (§1)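 Broth double-dilution MIC per NCCLS. Bacteria at 1×10^6 CFU/mL in Luria-Bertani medium. Compounds dissolved in DMSO as stock, then diluted in medium to 200, 100, 50, 25, 12.5, 6.25 and 3.125 nmol/mL (DMSO <0.5%); some also tested at 256–1 µg/mL. Incubated at 37 °C for 12–14 h. MIC read as lowest concentration giving visible growth inhibition.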

[2] = tested on: Staphylococcus aureus; test: Antibacterial activity against methicillin-resistant Staphylococcus aureus ATCC 43300 after 12 to 14 hrs by double dilution method; format: functional; in short: as §1
[3] = tested on: Bacillus cereus; test: Antibacterial activity against Bacillus cereus CGMCC 1.1846 after 12 to 14 hrs by double dilution method; format: functional
[4] = tested on: Staphylococcus aureus; test: Antibacterial activity against Staphylococcus aureus CGMCC 1.8721 after 12 to 14 hrs by double dilution method; format: functional
[5] = Cytotoxicity against […] MARC145 cells assessed as cell viability at 8 ug/ml by MTT assay; format: cell-based; conditions: chlorocebus aethiops, read-out: Activity
[6] = tested on: Bacillus subtilis; test: Antibacterial activity against Bacillus subtilis 769 after 12 to 14 hrs by double dilution method; format: functional
[7] = Cytotoxicity against human L02 cells assessed as cell viability at 8 ug/ml by MTT assay; format: cell-based; conditions: read-out: Activity
In short: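 MTT viability assay on normal cells (MARC 145 monkey kidney, L02 human hepatocyte) exposed to 8 µg/mL; MTT in PBS then 4 h at 37 °C, 5% CO2; formazan dissolved in DMSO with 15 min shaking; absorbance at 540 nm; viability = treated/untreated absorbance × 100%.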

[8] = tested on: Staphylococcus aureus; test: Antibacterial activity against methicillin-resistant Staphylococcus aureus after 48 hrs by broth microtube dilution method; format: functional
[9] = tested on: Staphylococcus aureus; test: Antibacterial activity against Staphylococcus aureus after 18 hrs; format: functional
[10] = Thermal stability of the compound at 1 ug/ml at 37 degC after 6 hrs by UHPLC-ESI-MS/MS analysis; format: physicochemical
In short: (§2)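 Sample held at 25 °C 0 h, 37 °C 6 h or 65 °C 6 h, then 5 µL injected on UHPLC coupled to ESI-QTOF MS/MS at 0.4 mL/min; sample 2 µg/mL with mobile phase A 10% acetonitrile (ampicillin sodium) or 1 µg/mL with 35% acetonitrile (test compound); residual parent compound monitored.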

[11] = tested on: Ralstonia solanacearum; test: Bactericidal activity against Ralstonia solanacearum CGMCC 1.12711 assessed as cell wall disintegration at 0.5 MIC after 1 hr by scanning electron microscopy analysis; format: functional, organism-based
[12] = tested on: Ralstonia solanacearum; test: Bactericidal activity against Ralstonia solanacearum CGMCC 1.12711 assessed as cell shrinkage at 0.5 MIC after 1 hr by scanning electron microscopy analysis; format: functional, organism-based
[13] = tested on: Staphylococcus aureus; test: Bactericidal activity against methicillin-resistant Staphylococcus aureus ATCC 43300 assessed as cell shrinkage at 0.5 MIC after 1 hr by scanning electron microscopy analysis; format: functional, organism-based
[14] = Thermal stability of the compound at 1 ug/ml at 65 degC after 6 hrs by UHPLC-ESI-MS/MS analysis; format: physicochemical; in short: as §2
[15] = tested on: Staphylococcus aureus; test: Bactericidal activity against methicillin-resistant Staphylococcus aureus ATCC 43300 assessed as cell wall disintegration at 0.5 MIC after 1 hr by scanning electron microscopy analysis; format: functional, organism-based
[16] = tested on: Escherichia coli; test: Antibacterial activity against Escherichia coli CGMCC 1.1636 after 12 to 14 hrs by double dilution method; format: functional
[17] = tested on: Ralstonia solanacearum; test: Protection against Ralstonia solanacearum-induced infection in eggplant leaf at 8 ug/ml after 3 days relative to control; format: functional
[18] = tested on: Staphylococcus aureus; test: Antibacterial activity against multidrug-resistant Staphylococcus aureus 1199B after 24 hrs; format: functional
[19] = tested on: Staphylococcus aureus; test: Antibacterial activity against multidrug-resistant Staphylococcus aureus XU212 after 24 hrs; format: functional; conditions: XU212, 24 h
[20] = tested on: Staphylococcus aureus; test: Antibacterial activity against methicillin-resistant Staphylococcus aureus EMRSA15 after 24 hrs; format: functional; conditions: EMRSA15, 24 h
[21] = Thermal stability of the compound at 2 ug/ml at 65 degC after 6 hrs by UHPLC-ESI-MS/MS analysis; format: physicochemical; in short: as §2
[22] = Thermal stability of the compound at 2 ug/ml at 37 degC after 6 hrs by UHPLC-ESI-MS/MS analysis; format: physicochemical; in short: as §2

SMILES	MIC [1] [µM]	MIC [2] [µM]	MIC [3] [µM]	MIC [4] [µM]	viability at 8 ug/ml [5] [%]	MIC [6] [µM]	viability at 8 ug/ml [7] [%]	MIC [16] [µM]	other results
COC(=O)c1ccc(-c2c3[nH]c4ccc(OC)cc4c3cc[n+]2Cc2ccc(Br)cc2)cc1	25	37.5	37.5	25	94.8	25	73.5		
Cc1ccc2[nH]c3c[n+](C)ccc3c2c1.[I-]									MIC [8]: 4 µg/mL
Cc1nccc2c1[nH]c1ccccc12 [HARMAN]									MIC [9]: 1000 µg/mL (≈ 5490 µM)
COc1ccc2[nH]c3c(-c4ccc5c(c4)OCO5)[n+](Cc4ccc(C(F)(F)F)cc4)ccc3c2c1.[Br-]	25	12.5	25	25	103	25	84.6	50	Stability [10]: Stable; Activity [11]: Active; Activity [12]: Active; Activity [13]: Active; Stability [14]: Stable; Activity [15]: Active; Activity [17]: 81.3%
COc1ccc2[nH]c3c(-c4ccc5c(c4)OCO5)[n+](Cc4ccc(C)cc4)ccc3c2c1	25	25	50	25	98.5	25	82.2	200	
O=c1ccc2nccc3c4ccccc4n1c23 [CANTHIN-6-ONE]									MIC [18]: 8 to 64 µg/mL (≈ 36.3 to 291 µM); MIC [19]: 8 to 64 µg/mL (≈ 36.3 to 291 µM); MIC [20]: 8 to 64 µg/mL (≈ 36.3 to 291 µM)
FC(F)(F)c1ccc(C[n+]2ccc3c([nH]c4ccccc43)c2-c2ccc3c(c2)OCO3)cc1	25	25	50	25	96.3	25	85.7	100	
CC1(C)S[C@@H]2[C@H](NC(=O)[C@H](N)c3ccccc3)C(=O)N2[C@H]1C(=O)[O-].[Na+] [AMPICILLIN SODIUM]	3.12	50	200	3.12		1.56		3.12	Stability [21]: Unstable; Stability [22]: Unstable
COC(=O)c1ccc(-c2c3[nH]c4ccc(OC)cc4c3cc[n+]2Cc2ccc(C(F)(F)F)cc2)cc1	25	25	25	25	93.2	25	71.6	200	
c1ccc(C[n+]2ccc3c([nH]c4ccccc43)c2-c2ccco2)cc1	100	100	> 200	100		100		> 200	
COc1ccc2[nH]c3c(-c4ccco4)[n+](Cc4ccc(C(F)(F)F)cc4)ccc3c2c1	25	25	50	25	88.5	25	74.3	50	
c1coc(-c2nccc3c2[nH]c2ccccc23)c1	> 200	> 200	> 200	> 200		> 200		> 200	
FC(F)(F)c1ccc(C[n+]2ccc3c([nH]c4ccccc43)c2-c2ccco2)cc1	25	25	50	25	87.1	25	76.2	50	
COc1ccc2[nH]c3c(-c4ccccn4)[n+](Cc4ccccc4)ccc3c2c1	> 200	> 200	> 200	> 200		> 200		> 200	

From ChEMBL document CHEMBL4325839, “Design, synthesis and biological evaluations of quaternization harman analogues as potential antibacterial agents” (Eur J Med Chem, 2018)
